Measured values as given in ChEMBL document CHEMBL1134460, “Terminally alkylated polyamine analogues as chemotherapeutic agents” (J Med Chem, 2001).
pIC50: −log10 of the molar value.

How the values were obtained:
NCH82 = test: In vitro activity against H82 small-cell lung tumor line (SCLC) cultures.; assay type: functional, cell-based; details: Homo sapiens
NCI-H157 [1] = test: Effect of exposure of H157 non-SCLC (<10 uM) for 96-h, and accumulation of compound was determined; assay type: functional, Homo sapiens
NCI-H157 [2] = test: In vitro activity against H157 non-small-cell lung tumor line (non-SCLC) cultures.; assay type: functional, cell-based; details: Homo sapiens
NCI-H157 [3] = test: Effect of exposure of H157 non-SCLC to compound (<10 uM) for 96-h, on natural polyamines and accumulation of the compound; Decrease; assay type: functional, cell-based; details: Homo sapiens
Method in brief: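 H157 non-SCLC cells were treated with 10 μM analogue. Cellular putrescine, spermidine and spermine, plus the intracellular analogue, were quantified and compared with untreated control cells.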

NCI-H157 [4] = test: Spermine/Spermidine-N1-acetyltransferase activity in NCI H157 non-SCLC tumor cells following 24-h treatment with 10 uM of compound; assay type: functional, Homo sapiens
Method in brief: (§1)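 NCI H157 non-SCLC cells were exposed to 10 μM analogue alongside untreated controls. Cellular polyamines and analogue were quantified. SSAT activity was assayed in the cells and reported as pmol product/mg protein/min.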

NCI-H157 [5] = test: BENSpm level in NCI H157 non-SCLC tumor cells following 24-h treatment with 10 uM of compound; assay type: functional, Homo sapiens; method in brief: as §1
NCI-H157 [6] = test: CHENSpm level in NCI H157 non-SCLC tumor cells following 24-h treatment with 10 uM of compound; assay type: functional, Homo sapiens; method in brief: as §1
NCI-H157 [7] = test: Putrescine level in NCI H157 non-SCLC tumor cells following 24-h treatment with 10 uM of compound; assay type: functional, Homo sapiens; method in brief: as §1
NCI-H157 [8] = test: Spermidine level in NCI H157 non-SCLC tumor cells following 24-h treatment with 10 uM of compound; assay type: functional, Homo sapiens; method in brief: as §1
NCI-H157 [9] = test: Spermine level in NCI H157 non-SCLC tumor cells following 24-h treatment with 10 uM of compound; assay type: functional, Homo sapiens; method in brief: as §1
[10] = biological target: T1, Ornithine decarboxylase (Homo sapiens) (UniProt P11926); test: Inhibition of ornithine decarboxylase (ODC); design: concentration or dose not given beside the values; details: concentration not given here
T1 sequence (whole entry): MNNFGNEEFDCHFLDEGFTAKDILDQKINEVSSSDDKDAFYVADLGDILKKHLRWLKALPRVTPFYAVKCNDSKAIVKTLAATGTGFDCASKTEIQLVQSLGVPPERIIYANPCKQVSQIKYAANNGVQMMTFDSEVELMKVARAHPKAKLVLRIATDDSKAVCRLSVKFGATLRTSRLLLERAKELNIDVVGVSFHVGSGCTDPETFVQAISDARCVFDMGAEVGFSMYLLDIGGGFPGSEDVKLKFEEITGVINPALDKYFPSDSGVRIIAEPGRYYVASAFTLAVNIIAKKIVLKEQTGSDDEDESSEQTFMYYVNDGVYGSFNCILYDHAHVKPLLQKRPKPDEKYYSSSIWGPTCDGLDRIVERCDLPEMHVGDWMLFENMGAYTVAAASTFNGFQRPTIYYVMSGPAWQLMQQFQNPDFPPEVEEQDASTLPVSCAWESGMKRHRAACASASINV

[11] = Compound was evaluated for cytotoxic activity against PC-3, DU145 and LNCaP cell lines; assay type: functional, Homo sapiens
Method in brief: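 PC-3, DU145 and LNCaP prostate cancer cells were exposed to analogues over 0.1–30 μM for 120 h. Dose–response curves of growth were recorded.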

[12] = biological target: Diamine acetyltransferase 1 (Homo sapiens, UniProt P21673); test: Effect of 10 uM on spermine/spermidine-N-acetyltransferase (SSAT) induction in non-SCLC cells; assay type: cell-based
Method in brief: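 NCI H157 non-small-cell lung tumor cells were exposed to 10 μM analogue. SSAT activity was assayed and expressed as pmol product/mg protein/min, then as fold increase over untreated control cells.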

[13] = biological target: S-adenosylmethionine decarboxylase (Homo sapiens) (UniProt P17707); test: Inhibition of Inhibition of human form of S-adenosyl-methionine decarboxylase enzyme (AdoMet-DC); design: concentration or dose not given beside the values; details: concentration not given here
Trypanosoma brucei [14] = test: In vitro growth Inhibitory activity against LAB 110 Strain of Trypanosoma brucei; assay type: functional, organism-based
Method in brief: (§2)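 In vitro growth inhibition was run against T. b. brucei LAB EATRO 110 and T. b. rhodesiense KETRI 243, KETRI 243 As-10-3 and KETRI 269. […] ">100" means no appreciable inhibition up to the highest concentration tested.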

Trypanosoma brucei [15] = test: In vitro growth Inhibitory activity against K243 Strain of Trypanosoma brucei.; assay type: functional, organism-based; method in brief: as §2
NCI-H157 [16] = test: Effect of exposure of H157 non-SCLC to compound (<10 uM) for 96-h, on natural polyamines and accumulation of the compound; No significant change; assay type: functional, cell-based; details: Homo sapiens
Trypanosoma brucei [17] = test: In vitro growth Inhibitory activity against K243 As-10-3 Strain of Trypanosoma brucei; assay type: functional, organism-based; method in brief: as §2
Trypanosoma brucei [18] = test: In vitro growth Inhibitory activity against K269 Strain of Trypanosoma brucei.; assay type: functional, organism-based; method in brief: as §2
Trypanosoma brucei [19] = test: in vivo inhibition of trypanosomal brucei growth was determined; assay type: functional, organism-based
[20] = Half-life period as determined by N-deethylation and stepwise removal of aminopropyl equivalents; assay type: ADME
NCI-H157 [21] = test: Spermine/Spermidine-N1-acetyltransferase activity in NCI H157 non-SCLC tumor cells following 24-h treatment with 10 uM of compound.( Values in parentheses are control values); assay type: functional, Homo sapiens; method in brief: as §1
NCI-H157 [22] = test: BENSpm level in NCI H157 non-SCLC tumor cells following 24-h treatment with 10 uM of compound( Values in parentheses are control values); assay type: functional, Homo sapiens; method in brief: as §1
NCI-H157 [23] = test: CHENSpm level in NCI H157 non-SCLC tumor cells following 24-h treatment with 10 uM of compound( Values in parentheses are control values); assay type: functional, Homo sapiens; method in brief: as §1
NCI-H157 [24] = test: Putrescine level in NCI H157 non-SCLC tumor cells following 24-h treatment with 10 uM of compound( Values in parentheses are control values); assay type: functional, Homo sapiens; method in brief: as §1
NCI-H157 [25] = test: Spermidine level in NCI H157 non-SCLC tumor cells following 24-h treatment with 10 uM of compound( Values in parentheses are control values); assay type: functional, Homo sapiens; method in brief: as §1
NCI-H157 [26] = test: Spermine level in NCI H157 non-SCLC tumor cells following 24-h treatment with 10 uM of compound( Values in parentheses are control values); assay type: functional, Homo sapiens; method in brief: as §1
Spermine synthase = biological target: T2, Spermine synthase (Homo sapiens, UniProt P52788); test: Inhibitory activity against spermine synthase
T2 sequence (P52788 whole entry): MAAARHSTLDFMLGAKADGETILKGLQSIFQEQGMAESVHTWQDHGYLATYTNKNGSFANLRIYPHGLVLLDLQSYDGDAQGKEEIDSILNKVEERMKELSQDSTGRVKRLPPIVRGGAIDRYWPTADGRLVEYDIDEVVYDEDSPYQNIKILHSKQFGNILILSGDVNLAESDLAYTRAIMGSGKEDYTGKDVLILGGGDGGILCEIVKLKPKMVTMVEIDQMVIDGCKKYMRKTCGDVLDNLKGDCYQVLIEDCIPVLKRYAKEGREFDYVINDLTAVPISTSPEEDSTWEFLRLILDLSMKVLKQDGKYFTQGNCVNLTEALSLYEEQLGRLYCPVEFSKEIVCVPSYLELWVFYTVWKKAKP

NCI-H157 [27] = test: Antitumor activity was determined against H157 cell line; assay type: functional, cell-based; details: Homo sapiens
Mus musculus = species on record: Mus musculus; test: […] activity was determined against Leishmania donovani in mice (Mus musculus); assay type: functional
Cricetinae gen. sp. = test: […] activity was determined against Leishmania donovani in hamsters; assay type: functional, Cricetulus griseus

Chain of Diamine acetyltransferase 1 (P21673 whole entry): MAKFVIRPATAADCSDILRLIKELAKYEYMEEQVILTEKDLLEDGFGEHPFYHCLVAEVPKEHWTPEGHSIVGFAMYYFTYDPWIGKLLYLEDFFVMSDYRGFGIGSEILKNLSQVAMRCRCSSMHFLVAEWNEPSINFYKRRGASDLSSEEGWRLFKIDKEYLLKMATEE

SMILES | Amount (NCI-H157 [1]) | Effect on polyamine pools (NCI-H157 [3]) | inhibition [10] [%] | Induction [12] | inhibition [13] [%] | also measured
CCNCCCNCCCNCCCNCC1CCCCCC1 | >20 nM (mg of protein)-1 | Decrease | < 50 | 0 | < 50 | pIC50 (NCH82): 6.15; pIC50 (NCI-H157 [2]): 6.40; Activity (NCI-H157 [4]): 781 (pM of product) min-1 (mg of protein)-1; Polyamine level (NCI-H157 [5]): 0; Polyamine level (NCI-H157 [6]): 14.66; Polyamine level (NCI-H157 [7]): 4.28; Polyamine level (NCI-H157 [8]): 6.44; Polyamine level (NCI-H157 [9]): 15.97; CC [11]: 30 µM
N[C@@H]1C=C[C@H](NCCCNCC2CC2)C1 | – | – | – | – | – | pIC50 (Trypanosoma brucei [14]): < 4.00; pIC50 (Trypanosoma brucei [15]): < 4.00
CCNCCCNCCCCCCCNCCCNCC1CCCCCC1 | <20 nM (mg of protein)-1 | – | < 50 | 0 | < 50 | NC (NCI-H157 [16]): No significant change
COc1cccc(CNCCCNCCCCCCCNCCCNCc2cccc(OC)c2)c1 | – | – | – | – | – | pIC50 (Trypanosoma brucei [17]): 5.26; pIC50 (Trypanosoma brucei [18]): 4.78; pIC50 (Trypanosoma brucei [14]): 4.66; pIC50 (Trypanosoma brucei [15]): 4.73
CCNCCCNCCCNCCCN1CCCCCC1 | – | Decrease | – | > 500 | – | –
C[S+](C[C@@H]1O[C@H](n2cnc3c(N)ncnc32)[C@@H](O)[C@H]1O)C1C=CC(N)C1 (stereo partly specified) | – | – | – | – | – | pIC50 (Trypanosoma brucei [19]): 5.28
CCNCCCNCCCNC1CCCCCC1 | – | Decrease | < 50 | > 50 | – | –
CCNCCCCNCCCNCC | >20 nM (mg of protein)-1 | Decrease | > 50 | > 50 | < 50 | –
CCNCCCNCCCNCCCNCC1CCC1 | >20 nM (mg of protein)-1 | Decrease | > 50 | > 500 | – | –
CCNCCCNCCCNCCCNCC [BIS(ETHYL)NORSPERMINE] | >20 nM (mg of protein)-1 | Decrease | > 50 | > 500 | > 50 | half-life [20]: 1.22 h; Activity (NCI-H157 [21]): 148141 (pM of product) min-1 (mg of protein)-1; Polyamine level (NCI-H157 [22]): 36.07; Polyamine level (NCI-H157 [23]): 0; Polyamine level (NCI-H157 [24]): 0; Polyamine level (NCI-H157 [25]): 0; Polyamine level (NCI-H157 [26]): 0.51
CCNCCCNCCCNCCCNC1CCCCCC1 | >20 nM (mg of protein)-1 | Decrease | – | > 500 | – | –
NCCCNCCCCCC(CCN)SC[C@H]1O[C@@H](n2cnc3c(N)ncnc32)[C@H](O)[C@@H]1O (stereo partly specified) | – | – | – | – | – | pIC50 (Spermine synthase): 7.70
c1ccc(CNCCCNCCCCCCCNCCCNCc2ccccc2)cc1 | – | – | – | – | – | pIC50 (NCH82): 5.77; pIC50 (NCI-H157 [2]): 6.30; pIC50 (NCI-H157 [27]): 6.30; ED50 (Mus musculus): 2.5 mg/kg; ED50 (Cricetinae gen. sp.): 1 mg/kg
